Data taken from ChEMBL document CHEMBL5329191, “Optimization of the 2-arylquinazoline-4(3H)one scaffold for a selective and potent antitrypanosomal agent: modulation of the mechanism of action through chemical functionalization” (RSC Med Chem, 2023).
Converted amounts (≈) assume the structure as drawn. The source made the active and inactive calls. No cut-off for these calls is given here.

Legend:
Trypanosoma cruzi [1] = assay: Antitrypanosomal activity against of Trypanosoma cruzi epimastigotes at 25 uM; type: functional
Trypanosoma cruzi [2] = assay: Antitrypanosomal activity against of Trypanosoma cruzi epimastigotes; type: functional, organism-based
Leishmania infantum [3] = assay: Antileishmanial activity against Leishmania infantum promastigotes; type: functional, organism-based
Leishmania infantum [4] = assay: Induction of NO production in Leishmania infantum promastigotes at highest concentration by Griess method; type: functional
In short: (§1)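 NO production in parasite cultures was measured at three test concentrations, either 25, 50 and 100 μM or 1, 5 and 10 μM depending on the compound.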

Trypanosoma cruzi [5] = assay: Induction of ROS production in Trypanosoma cruzi epimastigotes by DCFH-DA staining based flow cytometry analysis; type: functional, organism-based
In short: (§2)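 Oxidative stress in parasite cultures was read fluorometrically with the 2,7-dichlorodihydrofluorescein diacetate (DCFH-DA) probe against a negative-control culture, and was also run with metal cations present.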

Trypanosoma cruzi [6] = assay: Induction of NO production in Trypanosoma cruzi epimastigotes at highest concentration by Griess method; type: functional; in short: as §1
Trypanosoma cruzi [7] = assay: Induction of NO production in Trypanosoma cruzi epimastigotes by Griess method; type: functional, organism-based; in short: as §1
Leishmania infantum [8] = assay: Induction of ROS production in Leishmania infantum promastigotes by DCFH-DA staining based flow cytometry analysis; type: functional, organism-based; in short: as §2
Trypanosoma cruzi [9] = assay: Antitrypanosomal activity against of Trypanosoma cruzi epimastigotes assessed as increase in IC50 in presence of FA; type: functional
Leishmania infantum [10] = assay: Induction of NO production in Leishmania infantum promastigotes by Griess method; type: functional, organism-based; in short: as §1
Leishmania infantum [11] = assay: Antileishmanial activity against Leishmania infantum promastigotes assessed as increase in IC50 in presence of FA; type: functional
Trypanosoma cruzi [12] = assay: Antitrypanosomal activity against of Trypanosoma cruzi epimastigotes in presence of FA; type: functional, organism-based
Leishmania infantum [13] = assay: Antileishmanial activity against Leishmania infantum promastigotes in presence of FA; type: functional, organism-based
[14] = Mutagenicity in Salmonella typhimurium TA98 assessed as number of revertant colonies at 2500 uM by Ames test (reference value: 4); type: toxicity; details: salmonella enterica subsp. enterica […]
In short: (§3)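 Ames reverse-mutation assay in Salmonella typhimurium TA 98. Revertant colonies were counted at five escalating dose levels alongside a zero-dose (spontaneous revertant) negative control and a 4-nitro-o-phenylenediamine positive control. A compound was called mutagenic when revertants exceeded twice the negative control at two consecutive dose levels.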

[15] = Cytotoxicity against mouse J774.1 cells; type: toxicity, cell-based
In short: (§4)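 Cytotoxicity (CC50) was measured on murine J774.1A macrophages. Selectivity index is CC50 divided by parasite IC50 (promastigote, epimastigote or axenic amastigote). Values are the mean of three independent experiments.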

Leishmania infantum [16] = assay: Antileishmanial activity against Leishmania infantum axenic amastigotes; type: functional, organism-based
[17] = Selectivity index, ratio of CC50 for mouse J774.1 cells to IC50 for Trypanosoma cruzi epimastigotes; type: toxicity; details: read-out: Ratio CC50/IC50; in short: as §4
Leishmania infantum [18] = assay: Induction of ROS production in Leishmania infantum promastigotes in presence of Cu2+; type: functional, organism-based; in short: as §2
Leishmania infantum [19] = assay: Antileishmanial activity against Leishmania infantum promastigotes assessed as decrease in IC50 in presence of iron(III); type: functional, organism-based
In short: (§5)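 Parasite proliferation was run in the presence of copper(II), iron(III) or zinc(II) salts, each at 1 μM.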

Trypanosoma cruzi [20] = assay: […] activity against Trypanosoma cruzi epimastigotes assessed as change in parasites in presence of zinc(II); type: functional, organism-based; in short: as §5
[21] = Selectivity index, ratio of CC50 for mouse J774.1 cells to IC50 for Leishmania infantum amastigotes; type: toxicity; details: read-out: Ratio CC50/IC50; in short: as §4
Trypanosoma cruzi [22] = assay: Induction of ROS production in Trypanosoma cruzi epimastigotes in presence of Fe3+; type: functional, organism-based; in short: as §2
[23] = Mutagenicity in Salmonella typhimurium TA98 assessed as number of revertant colonies at 830 uM by Ames test (reference value: 4); type: toxicity; details: salmonella enterica subsp. enterica […]; in short: as §3
Leishmania infantum [24] = assay: Antileishmanial activity against Leishmania infantum promastigotes assessed as decrease in IC50 in presence of zinc(II); type: functional, organism-based; in short: as §5
Leishmania infantum [25] = assay: Antileishmanial activity against Leishmania infantum promastigotes assessed as decrease in IC50 in presence of copper(II); type: functional, organism-based; in short: as §5
Trypanosoma cruzi [26] = assay: Induction of ROS production in Trypanosoma cruzi epimastigotes in presence of Zn2+; type: functional, organism-based; in short: as §2
[27] = Solubility of the compound by UV-Vis spectroscopy; type: physicochemical
In short: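 Solubility in μM was determined by UV-Vis spectroscopy.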

[28] = Selectivity index, ratio of CC50 for mouse J774.1 cells to IC50 for Leishmania infantum promastigotes; type: toxicity; details: read-out: Ratio CC50/IC50; in short: as §4
Trypanosoma cruzi [29] = assay: […] activity against Trypanosoma cruzi epimastigotes assessed as change in parasites in presence of iron(III); type: functional, organism-based; in short: as §5
[30] = Mutagenicity in Salmonella typhimurium TA98 assessed as number of revertant colonies at 90 uM by Ames test (reference value: 4); type: toxicity; details: salmonella enterica subsp. enterica […]; in short: as §3
Leishmania infantum [31] = assay: Induction of ROS production in Leishmania infantum promastigotes in presence of Fe3+; type: functional, organism-based; in short: as §2
Trypanosoma cruzi [32] = assay: Induction of ROS production in Trypanosoma cruzi epimastigotes in presence of Cu2+; type: functional, organism-based; in short: as §2
Trypanosoma cruzi [33] = assay: […] activity against Trypanosoma cruzi epimastigotes assessed as change in parasites in presence of copper(II); type: functional, organism-based; in short: as §5
Leishmania infantum [34] = assay: Induction of ROS production in Leishmania infantum promastigotes in presence of Zn2+; type: functional, organism-based; in short: as §2
[35] = Mutagenicity in Salmonella typhimurium TA98 assessed as number of revertant colonies at 7500 uM by Ames test (reference value: 4); type: toxicity; details: salmonella enterica subsp. enterica […]; in short: as §3
[36] = Mutagenicity in Salmonella typhimurium TA98 assessed as number of revertant colonies at 270 uM by Ames test (reference value: 4); type: toxicity; details: salmonella enterica subsp. enterica […]; in short: as §3

SMILES | IC50 (Trypanosoma cruzi [2]) | IC50 (Leishmania infantum [3]) | Activity (Leishmania infantum [4]) | Activity (Trypanosoma cruzi [5]) | Activity (Trypanosoma cruzi [6]) | Activity (Trypanosoma cruzi [7]) | Activity (Leishmania infantum [8]) | Activity (Trypanosoma cruzi [9]) | Activity (Leishmania infantum [10]) | Activity (Leishmania infantum [11]) | IC50 (Trypanosoma cruzi [12]) | CC50 [15] | IC50 (Leishmania infantum [16]) | selectivity ratio [17] | selectivity ratio [21] | solubility [27] | selectivity ratio [28] | also measured
NNc1nc(-c2ccccc2)nc2ccccc12 | > 25 µM | 12.7 µM |  |  |  |  |  |  |  |  |  |  |  |  |  |  |  | inhibition at 25 µM (Trypanosoma cruzi [1]): 42.7%
NNc1nc(-c2ccc(Cl)cc2)nc2ccccc12 | 11.5 µM | 1.56 µM | >4 µM | inactive | >2 µM | Dose-Dependent Effect | inactive | 42% | Dose-Dependent Effect | 31% | 19.1 µM |  |  |  |  |  |  | IC50 (Leishmania infantum [13]): 2.05 µM
O=[N+]([O-])c1ccc(/C=N/N=c2\[nH]c(-c3cccc(Cl)c3)nc3ccccc23)o1 | 0.77 µM | 0.77 µM | 2 µM | Active | 1 µM | Dose-Dependent Effect | Active |  | Dose-Dependent Effect |  |  | 41.6 µM | 0.89 µM | 60.2 | 46.7 | 7.11 µM (≈ 2.8 µg/mL) | 54 | Activity [14]: 10.5; Activity (Leishmania infantum [18]): Active; Activity (Leishmania infantum [19]): Active; Activity (Trypanosoma cruzi [20]): inactive; Activity (Trypanosoma cruzi [22]): Active; Activity [23]: 9.5; Activity (Leishmania infantum [24]): Active; Activity (Leishmania infantum [25]): Active; Activity (Trypanosoma cruzi [26]): Active; Activity (Trypanosoma cruzi [29]): inactive; Activity [30]: 3; Activity (Leishmania infantum [31]): Active; Activity (Trypanosoma cruzi [32]): Active; Activity (Trypanosoma cruzi [33]): inactive; Activity (Leishmania infantum [34]): Active; Activity [35]: 9.5; Activity [36]: 10
O=[N+]([O-])c1ccc(/C=N/N=c2\[nH]c(-c3ccc(Br)cc3)nc3ccccc23)o1 | > 25 µM | > 25 µM |  |  |  |  |  |  |  |  |  |  |  |  |  | 2.67 µM (≈ 1.17 µg/mL) |  | 
Fc1ccc(-c2nc3ccccc3/c(=N/N=C/c3ccco3)[nH]2)cc1 | 9.07 µM | 9.07 µM |  | inactive |  | inactive | inactive | 37% | inactive | 41% | 33.1 µM | 119 µM | 11.1 µM | 5.7 | 10.7 | 7.87 µM (≈ 2.62 µg/mL) | 13.1 | 
O=c1[nH]c(-c2cccc(Br)c2)nc2ccccc12 | > 25 µM | > 25 µM |  |  |  |  |  |  |  |  |  |  |  |  |  |  |  | 
